For series [1], the system named is Rattus norvegicus. The experiment in a line: Immunosuppressive activity in Lewis rat assessed as reduction in blood lymphocytes count at 2 mg/kg, po after 4 hrs relative to control. The series is classed as functional. The arrangement: scale not given: the % may be the effect or the level left. Put shortly:
(§1)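 Oral dosing in Lewis rats, with PEG300 as vehicle, given as solution or suspension adjusted for free test article if salt forms are used. Blood sampled at several time points. Lymphocytes counted on a hematology analyzer. Result is the reduction in circulating lymphocyte percentage versus the vehicle group at each time, averaged per group (n = 2).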

The nature of series [2]: Prodrug conversion in Lewis rat blood assessed as parent compound levels at 2 mg/kg, po after 4 hrs. The series is classed as ADME, organism-based. The conditions noted are these: in vivo, read-out: Drug metabolism.
Series [3] is described as follows: Prodrug conversion in Lewis rat blood assessed as formation phosphate metabolite at 2 mg/kg, po after 4 hrs. It counts as ADME, organism-based. The conditions noted are these: in vivo.
In series [4] the test system is Rattus norvegicus. Put plainly: Immunosuppressive activity in Lewis rat assessed as reduction in blood lymphocytes count at 2 mg/kg, po after 24 hrs relative to control. It counts as functional. The arrangement: scale not given: the % may be the effect or the level left. Put shortly:
as §1

A short description of series [5]: Prodrug conversion in Lewis rat blood assessed as parent compound levels at 2 mg/kg, po after 24 hrs. The series is classed as ADME, organism-based. The conditions noted are these: in vivo, read-out: Drug metabolism.
The nature of series [6]: Prodrug conversion in Lewis rat blood assessed as formation phosphate metabolite at 2 mg/kg, po after 24 hrs. It counts as ADME, organism-based. The note with it: in vivo.
Series [7] deals with Rattus norvegicus. Put plainly: Immunosuppressive activity in Lewis rat assessed as reduction in blood lymphocytes count at 2 mg/kg, po after 48 hrs relative to control. The arrangement: scale not given: the % may be the effect or the level left. It counts as functional. The method, boiled down:
as §1

Series [8] in a line: Prodrug conversion in Lewis rat blood assessed as parent compound levels at 2 mg/kg, po after 48 hrs. The series is classed as ADME, organism-based. The conditions noted are these: in vivo, read-out: Drug metabolism.
Series [9] is described as follows: Prodrug conversion in Lewis rat blood assessed as formation phosphate metabolite at 2 mg/kg, po after 48 hrs. The series is classed as ADME, organism-based. The note with it: in vivo.
Series [10] in a line: Half life in Lewis rat at 2 mg/kg, po after 72 hrs. The conditions noted are these: in vivo. The series is classed as ADME, organism-based.

By half-life is commonly meant the time in which the quantity being followed falls by half. `CCCCCCCc1nc2c(s1)-c1ccc([C@H]3CC[C@](N)(CO)C3)cc1CC2`: the results for the Activity with Rattus norvegicus [1], in the series with Rattus norvegicus [4] and with Rattus norvegicus [7] were 40%, 77% and 80%, respectively. Further, the results for the concentration in series [2], in [5] and in series [8] were 66 nM, 110 nM and 43 nM, respectively. Besides, the values for the Drug metabolism in series [3], in [6] and in series [9] were 63 nM, 300 nM and 150 nM, respectively. Moreover, the half-life in series [10] is > 50 h.
With `CCCc1nc2c(s1)-c1ccc([C@H]3CC[C@](N)(CO)C3)cc1CC2`, the Activity in the series on Rattus norvegicus [1] came to 41%; in the series with Rattus norvegicus [4], 0%. The concentration in series [2] was 110 nM; in series [5] it was < 19 nM. The Drug metabolism is reported as 79 nM in [3] and < 10 nM in series [6]. The half-life in series [10] was < 2 h.
Regarding `CCCCCCOc1nc2ccc3cc([C@H]4CC[C@](N)(CO)C4)ccc3c2s1`, the Activity with Rattus norvegicus [1] is reported as 73%; with Rattus norvegicus [4], 83%; with Rattus norvegicus [7], 86%. For the same compound, the concentration came out at 81 nM in series [2], 78 nM in series [5] and 41 nM in series [8]. In addition, the Drug metabolism in [3] stood at 260 nM; in series [6], 250 nM; in series [9], 160 nM. In series [10], the half-life is 41 h.
Consider `COc1cccc(-c2nc3c(s2)-c2ccc([C@H]4CC[C@](N)(CO)C4)cc2CC3)c1`, for which the Activity in the series on Rattus norvegicus [1] worked out at 31%; with Rattus norvegicus [4] it was 63%; with Rattus norvegicus [7] it was 30%. In addition, the concentration in series [2] is 97 nM; in series [5], 68 nM; in series [8] it was < 5 nM. The Drug metabolism in series [3] was 39 nM; in series [6], < 5 nM; in series [9] it was < 5 nM. Also, the half-life in series [10] was 4 h.
On to `CCCCCOc1nc2ccc3cc([C@H]4CC[C@](N)(CO)C4)ccc3c2s1`, for which the Activity is recorded as 80% with Rattus norvegicus [1], 80% in the series on Rattus norvegicus [4] and 68% with Rattus norvegicus [7]. Further, the figures for the concentration in series [2], in series [5] and in [8] were 31 nM, 17 nM and 8.3 nM, respectively. This compound showed a half-life in [10] of 35 h.
On to `CCCCNc1nc2c(s1)-c1ccc([C@H]3CC[C@](N)(CO)C3)cc1CC2`, for which the Activity in the series with Rattus norvegicus [1] stood at 37%; with Rattus norvegicus [4], 0%. Also, the concentration in series [2] amounted to 33 nM. Moreover, the results for the Drug metabolism in series [3] and in series [6] were 570 nM and 190 nM, respectively.
As to `CCCCc1nc2c(s1)-c1ccc([C@H]3CC[C@](N)(CO)C3)cc1CC2`, the Activity worked out at 66% in the series with Rattus norvegicus [1], 48% in the series with Rattus norvegicus [4] and 12% with Rattus norvegicus [7]. For the same compound, the concentration in series [2] is 77 nM; in series [5], 9.4 nM; in series [8] it was < 5 nM. Further, the results for the Drug metabolism in [3], in [6] and in series [9] were 97 nM, 8.2 nM and < 5 nM, respectively. Besides, the half-life in series [10] is < 4 h.
In the case of `CCCCCOc1nc2c(s1)-c1ccc([C@H]3CC[C@](N)(CO)C3)cc1CC2`, the figures for the Activity in the series on Rattus norvegicus [1], in the series on Rattus norvegicus [4] and with Rattus norvegicus [7] were 67%, 80% and 59%, respectively. For the same compound, the concentration in [2] stood at 81 nM; in [5], 29 nM; in [8], 12 nM. For the same compound, the Drug metabolism was 71 nM in [3], 26 nM in series [6] and < 5 nM in series [9]. For the same compound, the half-life in [10] was 21 h.
`Cc1ccc(-c2nc3c(s2)-c2ccc([C@H]4CC[C@](N)(CO)C4)cc2CC3)cc1`: the Activity is recorded as 9.3% in the series on Rattus norvegicus [1] and 2.1% in the series with Rattus norvegicus [4]. Also, the figures for the concentration in [2] and in [5] were 48 nM and 37 nM, respectively. Besides, the Drug metabolism is on record as 12 nM in series [3] and 19 nM in [6]. In series [10], the half-life was 6 h.
Take `CCCCN(C)c1nc2c(s1)-c1ccc([C@H]3CC[C@](N)(CO)C3)cc1CC2`: the Activity stood at 30% with Rattus norvegicus [1], 27% in the series on Rattus norvegicus [4] and 4.4% in the series with Rattus norvegicus [7]. In addition, the concentration in [2] worked out at 110 nM; in [5] it was 18 nM; in series [8], 4.1 nM. In series [10], the half-life is 9 h.
With `CCCCCCc1nc2c(s1)-c1ccc([C@H]3CC[C@](N)(CO)C3)cc1CC2`, the figures for the Activity in the series on Rattus norvegicus [1], in the series with Rattus norvegicus [4] and in the series on Rattus norvegicus [7] were 59%, 82% and 74%, respectively. In addition, the concentration is 110 nM in series [2], 66 nM in series [5] and < 10 nM in series [8]. For the same compound, the Drug metabolism in [3] amounted to 140 nM; in series [6], 160 nM; in [9] it was 50 nM. Moreover, the half-life in [10] is 35 h.
For the compound `CCCCOc1nc2ccc3cc([C@H]4CC[C@](N)(CO)C4)ccc3c2s1`, the Activity in the series on Rattus norvegicus [1] was 65%; with Rattus norvegicus [4], 77%; in the series on Rattus norvegicus [7], 59%. The figures for the concentration in series [2], in series [5] and in series [8] were 28 nM, 21 nM and 12 nM, respectively. Moreover, the Drug metabolism was 5.1 nM in series [3], < 5 nM in series [6] and < 5 nM in series [9]. The same compound gave a half-life in series [10] of 14 h.
For `CCCCCCOc1nc2c(s1)-c1ccc([C@H]3CC[C@](N)(CO)C3)cc1CC2`, the Activity in the series with Rattus norvegicus [1] amounted to 66%; with Rattus norvegicus [4], 82%; with Rattus norvegicus [7], 82%. Moreover, the concentration in series [2] worked out at 72 nM; in series [5] it was 31 nM; in series [8], 17 nM. The values for the Drug metabolism in [3], in [6] and in series [9] were 62 nM, < 5 nM and < 5 nM, respectively. In [10], this compound showed a half-life of 25 h.
On to `CCCCSc1nc2ccc3cc([C@H]4CC[C@](N)(CO)C4)ccc3c2s1`, for which the Activity was 69% in the series on Rattus norvegicus [1], 75% in the series on Rattus norvegicus [4] and 59% with Rattus norvegicus [7]. Moreover, the concentration was 15 nM in [2], 8 nM in series [5] and < 5 nM in [8]. In addition, the values for the Drug metabolism in series [3], in [6] and in series [9] were 10 nM, 8.1 nM and < 5 nM, respectively. The half-life in [10] was 6 h.
Consider `CCCCCSc1nc2c(s1)-c1ccc([C@H]3CC[C@](N)(CO)C3)cc1CC2`, for which the Activity in the series with Rattus norvegicus [1] was 72%; with Rattus norvegicus [4] it was 76%; in the series with Rattus norvegicus [7], 44%. For the same compound, the values for the concentration in series [2], in series [5] and in [8] were 87 nM, 16 nM and < 5 nM, respectively. The Drug metabolism in series [3] is 43 nM; in series [6], 10 nM; in [9], < 5 nM. This compound also had a half-life in series [10] of 5 h.

The values above are taken from ChEMBL document CHEMBL4251543, “Identification of potent tricyclic prodrug S1P1 receptor modulators” (Medchemcomm, 2017).
